# Test results: ChEMBL document CHEMBL3992565, “Discovery of [1,2,3]Triazolo[4,5-d]pyrimidine Derivatives as Novel LSD1 Inhibitors” (ACS Med Chem Lett, 2017)
# Activity calls are given as the source filed them. The calls are words filed in the database; no cut-off is given here.
# Assays:
# [1] = target: T1, Lysine-specific histone demethylase 1A (Homo sapiens, UniProt O60341); conditions: 600 uM
# MGC-803 [2] = test: Antiproliferative activity against human MGC803 cells after 5 days by MTT assay; conditions: MGC-803, 120 h
# [3] = target: T1, Lysine-specific histone demethylase 1A; test: Inhibition of full length recombinant LSD1 (unknown origin) expressed in Escherichia coli […] using H3K4me2 as substrate by fluorescence assay
# Homo sapiens [4] = species: Homo sapiens; test: Activity at histone lysine methyltransferase in human MGC803 cells assessed as effect on H3K9me1 level up to 4 uM after 5 days by Western blot method; assay type: cell-based
# Outline: (§1)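 MGC-803 gastric cancer cells, which overexpress LSD1, were treated at the indicated concentrations. Several histone methylation marks were then probed by Western blot. Each experiment was run independently at least three times.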
# MGC-803 [5] = test: Effect on LSD1 expression in human MGC803 cells up to 4 uM after 5 days by DAPI staining based immunofluorescence assay; assay type: cell-based; conditions: mgc-803, 120 h
# Outline: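 MGC-803 cells were seeded in 96-well plates and treated for 5 days at the indicated concentrations. LSD1 was stained by immunofluorescence, with DAPI used for cell counting. Each well was scored over 12 fields by high content analysis. Data are mean ± SD from at least three experiments.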
# Homo sapiens [6] = species: Homo sapiens; test: Activity at histone demethylase in human MGC803 cells assessed as effect on H3K4me3 level up to 4 uM after 5 days by Western blot method; assay type: cell-based
# Outline: as §1
# MGC-803 [7] = test: Antimigratory activity against human MGC803 cells assessed as accumulation of E-cadherin at 0.5 to 2 uM after 24 hrs by Western blot method; assay type: functional, cell-based
# Outline: (§2)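 MGC-803 cells were exposed for 24 h to three low concentrations. E-cadherin (epithelial marker) and N-cadherin (mesenchymal marker) were then probed by Western blot. Data are mean ± SD from at least three experiments.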
# MAO-A [8] = target: T2, MAO-A (Homo sapiens, UniProt P21397); test: Inhibition of MAO-A (unknown origin) at 10 uM using luciferin-derived luminogenic substrate by MAO-Glo assay relative to control; conditions: MAO-A enzyme (unknown origin), probe luciferin-derived luminogenic substrate
# T2 sequence (P21397 whole entry): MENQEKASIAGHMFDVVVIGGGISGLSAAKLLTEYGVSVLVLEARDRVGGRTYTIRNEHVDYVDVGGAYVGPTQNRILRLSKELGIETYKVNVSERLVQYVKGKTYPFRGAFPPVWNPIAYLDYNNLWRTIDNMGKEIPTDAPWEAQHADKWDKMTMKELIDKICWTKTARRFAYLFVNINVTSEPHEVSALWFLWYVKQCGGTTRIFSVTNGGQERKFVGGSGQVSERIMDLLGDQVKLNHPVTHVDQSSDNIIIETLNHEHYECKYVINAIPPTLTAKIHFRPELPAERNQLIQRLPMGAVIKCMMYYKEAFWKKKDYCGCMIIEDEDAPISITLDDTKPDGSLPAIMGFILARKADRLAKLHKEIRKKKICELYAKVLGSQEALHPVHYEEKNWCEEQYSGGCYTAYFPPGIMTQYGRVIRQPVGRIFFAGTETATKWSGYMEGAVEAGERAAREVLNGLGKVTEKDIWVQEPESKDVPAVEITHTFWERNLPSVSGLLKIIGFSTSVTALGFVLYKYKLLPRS
# MGC-803 [9] = test: Antimigratory activity against human MGC803 cells assessed as decrease in N-cadherin level at 0.5 to 2 uM after 24 hrs by Western blot method; assay type: functional, cell-based
# Outline: as §2
# Homo sapiens [10] = species: Homo sapiens; test: Activity at histone demethylase in human MGC803 cells assessed as effect on H3K9me2 level up to 4 uM after 5 days by Western blot method; assay type: cell-based
# Outline: as §1
# Homo sapiens [11] = species: Homo sapiens; test: Activity at histone lysine methyltransferase in human MGC803 cells assessed as effect on H3K9me2 level up to 4 uM after 5 days by Western blot method; assay type: cell-based
# Outline: as §1
# MGC-803 [12] = test: Antimigratory activity against human MGC803 cells at lower concentration after 24 hrs by Hoechst 33258 staining based transwell assay; assay type: functional, cell-based
# Outline: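 Migration was measured by transwell assay read by high content analysis. MGC-803 cells were treated for 24 h at three low concentrations. Data are mean ± SD from at least three independent experiments, with significance at p < 0.01.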
# MAO-B [13] = target: T3, MAO-B (Homo sapiens, UniProt P27338); test: Inhibition of MAO-B (unknown origin) at 10 uM using luciferin-derived luminogenic substrate by MAO-Glo assay relative to control; conditions: MAO-B enzyme (unknown origin), probe luciferin-derived luminogenic substrate
# T3 sequence (P27338 whole entry): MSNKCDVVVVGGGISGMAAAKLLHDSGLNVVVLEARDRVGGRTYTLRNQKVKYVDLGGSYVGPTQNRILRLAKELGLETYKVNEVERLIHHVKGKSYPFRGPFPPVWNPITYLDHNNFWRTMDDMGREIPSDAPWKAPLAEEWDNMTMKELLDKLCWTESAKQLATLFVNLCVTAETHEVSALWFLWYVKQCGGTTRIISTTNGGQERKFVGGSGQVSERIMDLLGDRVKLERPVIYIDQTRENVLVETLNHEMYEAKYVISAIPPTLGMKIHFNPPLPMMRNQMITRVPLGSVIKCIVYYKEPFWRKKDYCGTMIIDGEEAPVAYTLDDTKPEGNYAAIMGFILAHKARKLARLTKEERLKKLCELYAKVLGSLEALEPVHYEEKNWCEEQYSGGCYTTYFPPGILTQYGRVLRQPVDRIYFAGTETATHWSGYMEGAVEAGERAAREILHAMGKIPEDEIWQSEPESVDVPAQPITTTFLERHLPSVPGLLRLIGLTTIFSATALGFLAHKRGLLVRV
# MAO-A [14] = target: T2, MAO-A; test: Inhibition of MAO-A (unknown origin) at 1 uM using luciferin-derived luminogenic substrate by MAO-Glo assay relative to control; conditions: MAO-A enzyme (unknown origin), probe luciferin-derived luminogenic substrate
# Homo sapiens [15] = species: Homo sapiens; test: Activity at histone lysine methyltransferase in human MGC803 cells assessed as effect on H3K4me3 level up to 4 uM after 5 days by Western blot method; assay type: cell-based
# Outline: as §1
# Homo sapiens [16] = species: Homo sapiens; test: Activity at histone demethylase in human MGC803 cells assessed as effect on H3K9me1 level up to 4 uM after 5 days by Western blot method; assay type: cell-based
# Outline: as §1
# MAO-B [17] = target: T3, MAO-B; test: Inhibition of MAO-B (unknown origin) at 1 uM using luciferin-derived luminogenic substrate by MAO-Glo assay relative to control; conditions: MAO-B enzyme (unknown origin), probe luciferin-derived luminogenic substrate
inhibition [1],IC50 (MGC-803 [2]),IC50 [3],inhibition at 10 µM (MAO-A [8]),inhibition at 10 µM (MAO-B [13]),inhibition at 1 µM (MAO-A [14]),inhibition at 1 µM (MAO-B [17]),Compound,Activity (Homo sapiens [4]),Activity (MGC-803 [5]),Activity (Homo sapiens [6]),Activity (MGC-803 [7]),Activity (MGC-803 [9]),Activity (Homo sapiens [10]),Activity (Homo sapiens [11]),Activity (MGC-803 [12]),Activity (Homo sapiens [15]),Activity (Homo sapiens [16])
inactive,> 125 µM,0.041 µM,–,–,–,–,O=C(O)c1ccc(CN2CCC(CN[C@@H]3C[C@H]3c3ccccc3)CC2)cc1 [GSK2879552],–,–,–,–,–,–,–,–,–,–
–,7.64 µM,–,59%,39%,34%,11%,c1ccc(CSc2nc(Sc3ccccn3)c3nnn(Cc4ccccc4)c3n2)cc1,inactive,Non-Toxic,inactive,Active,Active,inactive,inactive,Active,inactive,inactive
